Data reported in ChEMBL document CHEMBL3351467, “Ligand-free Pd-catalyzed C-N cross-coupling/cyclization strategy: an unprecedented access to 1-thienyl pyrroloquinoxalines for the new approach towards apoptosis” (Eur J Med Chem, 2014).
Calls of active or inactive are those of the source. The rule behind the calls is not given here.

Experiments:
Danio rerio [1] = organism: Danio rerio; assay: Toxicity in Zebrafish embryo assessed as induction of changes in fins region at 1 uM; assay type: organism-based; conditions: in vivo
In short: (§1)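 Embryos at 1 dpf dechorionated with 0.5 mg/ml pronase E and washed in E3. Exposed 6 per well to compound serially diluted in E3 with a final 0.1% DMSO, at 28.5 °C until 5 dpf. Embryos then washed, anaesthetised with 0.008% tricaine and scored blind for body shape, somites, notochord, tail, intestine, fins, brain, jaws, heart, liver and swim bladder. Phenobarbital (3 mM) served as positive control.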

Danio rerio [2] = organism: Danio rerio; assay: Toxicity in Zebrafish embryo assessed as induction of changes in body shape at 1 uM; assay type: organism-based; conditions: in vivo; in short: as §1
Danio rerio [3] = organism: Danio rerio; assay: Induction of apoptosis in Zebrafish embryo at 1 to 10 uM incubated for 24 to 48 hrs by acridine orange based fluorescence microscopy; assay type: functional, organism-based
In short: (§2)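 Embryos dechorionated by hand at 24 hpf, 6 per well in two sets, in 0.1% DMSO. Compound added from serially diluted working stocks, kept at 28 °C for 24 h and 48 h. Washed three times in E3, stained 30 min with acridine orange ([…]) in E3, rinsed twice, then examined for apoptosis.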

Danio rerio [4] = organism: Danio rerio; assay: Hepatotoxicity in Zebrafish embryo at 28 degC until 7 days post fertilization; assay type: organism-based; conditions: in vivo, 168 h
In short: (§3)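 Larvae at 4 dpf exposed in 24-well plates, 6 per well in 0.1% DMSO, to final 1, 3, 10 and 30 concentrations, incubated at 28 °C until 7 dpf. Washed in E3 and anaesthetised with tricaine. Images scored for liver size, liver degeneration and yolk sac retention as percentages. Amiodarone served as positive control.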

Danio rerio [5] = organism: Danio rerio; assay: Hepatotoxicity in Zebrafish embryo at 1 to 3 uM incubated at 28 degC until 7 days post fertilization; assay type: organism-based; conditions: in vivo, 168 h; in short: as §3
[6] = molecular target: 3',5'-cyclic-AMP phosphodiesterase 4B (Homo sapiens) (UniProt Q07343); assay: Inhibition of recombinant His-tagged PDE4B1 (unknown origin) expressed in Sf9 cells at 30 uM pre-incubated for 15 mins before cAMP substrate addition by luminescence assay
In short: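 PDE4B1 purified in house (10 ng) pre-incubated 15 min with compound or DMSO vehicle. cAMP substrate ([…]) added for 1 h, then reaction stopped and detection reagent applied 10 min in the dark. Luminescence (RLU) read. % inhibition = (RLU vehicle − RLU inhibitor)/RLU vehicle × 100.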

[7] = Therapeutic index, ratio of NOAEL in Zebrafish embryos to apoptotic EC50 in Zebrafish embryos; assay type: organism-based, Danio rerio; conditions: read-out: TI
Danio rerio [8] = organism: Danio rerio; assay: Toxicity in Zebrafish embryo assessed as induction of changes in lower jaw region at 1 uM; assay type: organism-based; conditions: in vivo; in short: as §1
Danio rerio [9] = organism: Danio rerio; assay: Toxicity in Zebrafish embryo assessed as induction of changes in intestine region at 1 uM; assay type: organism-based; conditions: in vivo; in short: as §1
Danio rerio [10] = organism: Danio rerio; assay: Teratogenicity in Zebrafish embryo assessed as induction of morphological deformities at lower jaw at 1 uM incubated at 28.5 degC until 5 days post fertilization; assay type: organism-based; conditions: in vivo, 120 h; in short: as §1
Danio rerio [11] = organism: Danio rerio; assay: Toxicity in Zebrafish embryo assessed as induction of changes in upper jaw region at 1 uM; assay type: organism-based; conditions: in vivo; in short: as §1
Danio rerio [12] = organism: Danio rerio; assay: Toxicity in Zebrafish embryo assessed as induction of changes in tail region at 1 uM; assay type: organism-based; conditions: in vivo; in short: as §1
Danio rerio [13] = organism: Danio rerio; assay: Toxicity in Zebrafish embryo assessed as induction of changes in brain region at 1 uM; assay type: organism-based; conditions: in vivo; in short: as §1
Danio rerio [14] = organism: Danio rerio; assay: Hepatotoxicity in Zebrafish embryo at 10 to 30 uM incubated at 28 degC until 7 days post fertilization; assay type: organism-based; conditions: in vivo, 168 h; in short: as §3
Danio rerio [15] = organism: Danio rerio; assay: Toxicity in Zebrafish embryo assessed as induction of changes in swim bladder region at 1 uM; assay type: organism-based; conditions: in vivo; in short: as §1
Danio rerio [16] = organism: Danio rerio; assay: Teratogenicity in Zebrafish embryo incubated at 28.5 degC until 5 days post fertilization; assay type: ADME, organism-based; conditions: in vivo, 120 h; in short: as §1
Danio rerio [17] = organism: Danio rerio; assay: Toxicity in Zebrafish embryo at 1 to 30 uM; assay type: organism-based; conditions: in vivo; in short: as §1
Danio rerio [18] = organism: Danio rerio; assay: Induction of apoptosis in Zebrafish embryo incubated for 24 to 48 hrs by acridine orange based fluorescence microscopy; assay type: functional, organism-based; in short: as §2
Danio rerio [19] = organism: Danio rerio; assay: Toxicity in Zebrafish embryo assessed as induction of changes in somites at 1 uM; assay type: organism-based; conditions: in vivo; in short: as §1
Danio rerio [20] = organism: Danio rerio; assay: Toxicity in Zebrafish embryo assessed as induction of changes in notochords at 1 uM; assay type: organism-based, Notochord; conditions: in vivo; in short: as §1
Danio rerio [21] = organism: Danio rerio; assay: Toxicity in Zebrafish embryo assessed as induction of changes in liver region at 1 uM; assay type: organism-based; conditions: in vivo; in short: as §1
Danio rerio [22] = organism: Danio rerio; assay: Toxicity in Zebrafish embryo assessed as induction of changes in heart region at 1 uM; assay type: organism-based; conditions: in vivo; in short: as §1
Danio rerio [23] = organism: Danio rerio; assay: Induction of apoptosis in Zebrafish embryo at 3 to 30 uM incubated for 24 to 48 hrs by acridine orange based fluorescence microscopy; assay type: functional, organism-based; in short: as §2
Danio rerio [24] = organism: Danio rerio; assay: Teratogenicity in Zebrafish embryo at 1 to 30 uM incubated at 28.5 degC until 5 days post fertilization; assay type: ADME, organism-based; conditions: in vivo, 120 h; in short: as §1
Danio rerio [25] = organism: Danio rerio; assay: Induction of apoptosis in Zebrafish embryo at 1 uM incubated for 24 to 48 hrs by acridine orange based fluorescence microscopy; assay type: functional, organism-based; in short: as §2
Danio rerio [26] = organism: Danio rerio; assay: Hepatotoxicity in Zebrafish embryo at 1 to 10 uM incubated at 28 degC until 7 days post fertilization; assay type: organism-based; conditions: in vivo, 168 h; in short: as §3
Danio rerio [27] = organism: Danio rerio; assay: Hepatotoxicity in Zebrafish embryo at 30 uM incubated at 28 degC until 7 days post fertilization; assay type: organism-based; conditions: in vivo, 168 h; in short: as §3

3',5'-cyclic-AMP phosphodiesterase 4B (Homo sapiens), sequence (Q07343 whole entry): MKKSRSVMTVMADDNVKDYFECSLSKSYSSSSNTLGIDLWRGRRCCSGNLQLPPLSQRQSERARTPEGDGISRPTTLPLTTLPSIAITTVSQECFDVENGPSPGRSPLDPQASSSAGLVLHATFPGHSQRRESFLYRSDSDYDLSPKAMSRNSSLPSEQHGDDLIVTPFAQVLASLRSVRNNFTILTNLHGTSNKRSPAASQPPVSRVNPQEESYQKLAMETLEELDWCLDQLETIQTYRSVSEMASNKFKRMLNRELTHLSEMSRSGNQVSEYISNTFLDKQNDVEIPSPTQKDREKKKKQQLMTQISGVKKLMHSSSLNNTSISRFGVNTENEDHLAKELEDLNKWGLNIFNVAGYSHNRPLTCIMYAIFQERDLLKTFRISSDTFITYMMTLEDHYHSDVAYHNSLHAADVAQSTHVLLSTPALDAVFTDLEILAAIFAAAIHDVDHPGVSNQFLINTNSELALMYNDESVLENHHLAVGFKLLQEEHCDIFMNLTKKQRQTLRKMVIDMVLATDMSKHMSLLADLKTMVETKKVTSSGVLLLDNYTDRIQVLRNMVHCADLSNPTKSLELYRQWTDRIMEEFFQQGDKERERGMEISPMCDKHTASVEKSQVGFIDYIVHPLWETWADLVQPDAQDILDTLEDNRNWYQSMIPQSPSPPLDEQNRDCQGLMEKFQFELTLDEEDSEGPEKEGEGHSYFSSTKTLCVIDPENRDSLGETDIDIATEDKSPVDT

SMILES	Activity (Danio rerio [1])	Activity (Danio rerio [2])	NOAEL (Danio rerio [4]) [µM]	inhibition [6] [%]	selectivity ratio [7]	Activity (Danio rerio [8])	Activity (Danio rerio [9])	Activity (Danio rerio [11])	Activity (Danio rerio [12])	Activity (Danio rerio [13])	Activity (Danio rerio [15])	NOAEL (Danio rerio [16]) [µM]	MTC (Danio rerio [17]) [µM]	NOAEL (Danio rerio [17]) [µM]	EC50 (Danio rerio [18]) [µM]	Activity (Danio rerio [19])	Activity (Danio rerio [20])	Activity (Danio rerio [21])	Activity (Danio rerio [22])	other results
CCOC(=O)c1ccsc1-n1c(-c2ccccc2)cc2nc3ccccc3nc21	Non-toxic	Non-toxic	3	85	0.31	Toxic	Toxic	Toxic	Non-toxic	Toxic	Toxic	1	1	< 1	3.22	Toxic	Non-toxic	Toxic	Non-toxic	Activity (Danio rerio [3]): Active; Activity (Danio rerio [5]): Non-toxic; Activity (Danio rerio [10]): Non-toxic; Activity (Danio rerio [14]): Toxic
CCOC(=O)c1c(-c2ccccc2)csc1-n1c(-c2ccc(C)cc2)cc2nc3ccccc3nc21	Non-toxic	Non-toxic	10	78	1.64	Toxic	Non-toxic	Non-toxic	Non-toxic	Non-toxic	Non-toxic	3	1	3	1.83	Non-toxic	Non-toxic	Non-toxic	Non-toxic	Activity (Danio rerio [23]): Active; Activity (Danio rerio [24]): Non-toxic; Activity (Danio rerio [25]): inactive; Activity (Danio rerio [26]): Non-toxic; Activity (Danio rerio [27]): Toxic
